High-throughput results from PubChem BioAssay.
An excerpt weighted towards active compounds, which were near 3.1% of everything screened.
Ecoli rRNA inh: reduced GFP signal of wild-type E. coli, primary screen, bacterial rRNA inhibitor project, GFP/RFP fluorescence, OD600, single point; E. coli WT GFP vs humanized-ribosome RFP mutants, 24 h; active compounds read low; DMSO median 0, no signal -100; GFP signal change (wild-type ribosome), % (concentration not given with the values); 1.6% of 350,000 active;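 active = significant combined selectivity score with lowered wild-type GFP, culture density cut under 30%, mutant RFP and density less affected; inactive = any of these conditions unmet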
F508del corr: F508del CFTR correction, initial screen, CFBE line, single point; activity (quench increase), % at 7.58 µM; CFBE cells, YFP halide quenching; stimulated with forskolin plus potentiator P3; % fluorescence drop versus neutral controls; 0.36% of 350,000 active;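 active = mean added fluorescence quench of at least 8% versus neutral control, with both replicates also reaching 8%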;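 note: cells transiently co-express mutant CFTR-F508del with the halide-sensitive YFP; corrector assay measuring rescue of mutant channel to the surface after 24 h compound exposure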
Cneo AK release: Cryptococcus neoformans cell lysis inducers, primary screen, AK release luminescence, single concentration | 0.2% of 360,000 active | AID 651654, 2012 | C. neoformans lysis, adenylate kinase release luminescence, 4 h; normalised: neutral wells 0, clomiphene wells 100 | lysis activity, % at 15 µM;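 active = mean lysis activity across replicates of at least 80%, whatever share of replicates individually reach that level; inactive = mean lysis activity below 80%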
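Assay system: log-phase C. neoformans yeast / Quantity: yeast cell density of 5 × 10^6 cells/mL / Medium: fresh YPD growth medium / Compound: single dose / Timing: static 4 h at 37 °C with compound, 1 h detection / Measured by: adenylate kinase release luminescence / Read-out: lysis from increased AK signal / Benchmarks: Clomiphene as positive lysis control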
miR122 inh: miR-122 Renilla sensor signal increase in Huh7, primary screen, miR-122 inhibitor project, cell-based, single point, plate reader; Huh7 miR-122 Renilla luciferase sensor, 48 h; neutral wells = 0, positive control = 100; 0.3% of 340,000 active; AID 602342, 2012; activation (reporter increase), % at 12.5 µM;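 active = mean replicate activation score at least 90 and every replicate individually at or above 90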;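 note: higher luciferase means less miR-122 activity so hits act as miR-122 inhibitors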
HIV Env fusion: inhibitors of HIV-1 Env-driven cell-cell fusion, primary screen, HeLa-JRFL effector, CEM21 target cells, luciferase; inhibition, % at 12.3 µM; 1.1% of 360,000 active;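 active = mean replicate inhibition score of at least 50 and every replicate individually at or above 50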
INS-1E GSIS act: GLuc luminescence reporter in INS-1E cells, primary screen for activators of glucose-dependent secretion of insulin; 0.61% of 370,000 active; INS-1E GLuc reporter insulin secretion, 2-3 h; activation, % at 16.6 µM;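 active = lowest replicate activation of at least 40%, so every replicate reaches that level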
Of the large screens only hits and unclear results are named; the others gave an inactive call; ! = a repeat was not active.

Fc1ccccc1NC(=S)NCCc1cccc(Cl)c1	Cneo AK release 97.3
Cn1c(SCc2nc(-c3ccc(Cl)cc3)no2)nnc1-c1cccs1	HIV Env fusion 83 (no result: F508del corr)
Cc1cc(C(=O)Nc2ccc3c(c2)C(=O)N(C)[C@@H]2CC[C@@H](CC(=O)N[C@@H](C)c4ccccc4)O[C@@H]2CO3)no1	Cneo AK release 83
COc1ccc(C2C3=C(CC(C)(C)CC3=O)Oc3ncn(CCO)c(=N)c32)cc1OC (stereo not given)	none (no result: Ecoli rRNA inh, F508del corr)
Cc1ccc2c(Cl)c(C(=O)N/N=C/c3cccn3C)sc2c1	Ecoli rRNA inh -21.6 (no result: F508del corr)
Cc1ccc(S(=O)(=O)N[C@@H]2CC[C@H](CCNC(=O)C3CCCC3)O[C@@H]2CO)cc1	Cneo AK release 86
Cc1ccc(S(=O)(=O)N2C[C@@H](O)COC[C@H]3O[C@H](CC(=O)N[C@H]4CCN(Cc5ccccc5)C4)CC[C@@H]32)cc1	none (no result: HIV Env fusion)
CC(C)NC(=O)Nc1cccc2c1O[C@@H](CN(C)Cc1ccc(-c3ccccc3)cc1)[C@@H](C)CN([C@@H](C)CO)C2=O	none
C[C@@H]1CCCCO[C@H](CN(C)C(=O)CCCN(C)C)[C@@H](C)CN([C@H](C)CO)C(=O)c2cc(NC(=O)Cc3ccccc3)ccc2O1	Cneo AK release 116
CCC(C(=O)Nc1ccc(N2CCOCC2)c(S(=O)(=O)Nc2ccccc2OC)c1)c1ccccc1 (stereo not given)	miR122 inh 120.8 (no result: Cneo AK release)
COC(=O)c1sccc1NC(=O)c1ccc(C)cc1	none
C[C@@H]1CCCCO[C@@H](CN(C)Cc2ccc(C(F)(F)F)cc2)[C@@H](C)CN([C@@H](C)CO)C(=O)c2cc(NC(=O)Nc3ccc(F)cc3)ccc2O1	none
O=C(NC(=S)Nc1ccc(Br)cc1)C1CCC1	Cneo AK release 146
COc1ccc(CN2CCNC(=O)C2CC(=O)NCCCC2CCCC2)c(C)c1C (stereo not given)	Ecoli rRNA inh -26
CS(=O)(=O)c1cnc(-c2ccccc2)nc1Oc1ccc(F)cc1	INS-1E GSIS act 65 (no result: Ecoli rRNA inh, F508del corr, Cneo AK release, HIV Env fusion)
Cc1noc(C)c1S(=O)(=O)Nc1ccc2c(c1)C(=O)N([C@@H](C)CO)C[C@@H](C)[C@H](CN(C)C(=O)Nc1ccc(F)cc1)O2	none (no result: Cneo AK release)
CC(C)C[C@H](NC(=O)c1[nH]cnc1C(=O)N[C@@H](C)c1ccccc1)C(=O)OC(C)(C)C	INS-1E GSIS act 88 (no result: miR122 inh)
COc1ccc(-c2cc(C(F)(F)F)n3nc(C(=O)O)cc3n2)cc1OC	INS-1E GSIS act 48 (no result: Ecoli rRNA inh, F508del corr, HIV Env fusion)
CCS(=O)(=O)N1CCCCN2[C@H](CO)[C@@H](c3ccc(-c4ccc(C#N)cc4)cc3)[C@@H]2C1	Cneo AK release 87.9 (no result: HIV Env fusion)
CC1=NN(C(N)=S)C(=O)C1N=Nc1ccccc1O (stereo not given)	none
COc1ccccc1-c1cnc2c(c1)C(=O)N([C@H](C)CO)C[C@@H](C)[C@H](CN(C)Cc1cncnc1)O2	Cneo AK release 82.0
COc1ccccc1CNS(=O)(=O)c1ccc(-c2cc(C)no2)cc1	miR122 inh inconclusive
CC(=O)/C(=N/Nc1ccccc1[N+](=O)[O-])N1CCCc2ccccc21	Ecoli rRNA inh -28
Nc1ccccc1-c1nnn(CC(=O)Nc2ccc3c(c2)OCCO3)n1	Ecoli rRNA inh -25
O=C(COc1ccc(Cl)cc1)N(Cc1ccco1)C1CCS(=O)(=O)C1 (stereo not given)	none (no result: Cneo AK release, miR122 inh)
COc1cccc(/C=C/C(=O)OCC(=O)c2ccc3c(c2)NC(=O)CO3)c1OC	Ecoli rRNA inh -20
Cc1ccc(-c2nc3cc(NC(=O)C(C)C)ccc3o2)cc1	none (no result: Ecoli rRNA inh, F508del corr, HIV Env fusion, INS-1E GSIS act)
COc1cc2c(cc1NC(=O)c1ccco1)CCCC2	Ecoli rRNA inh -32 (no result: HIV Env fusion)
NCC(O)COCCC12CC3CC(CC(C3)C1)C2 (stereo not given)	none (no result: Ecoli rRNA inh, F508del corr, INS-1E GSIS act)
CC(=O)N1C[C@@H]2C(c3ccc(Br)cc3)[C@H](C1)N2S(C)(=O)=O (stereo not given in full)	none (no result: F508del corr, Cneo AK release, miR122 inh, HIV Env fusion)
CC1(C)CC(=O)C=C(c2cccc3c2oc2ccccc23)C1	HIV Env fusion 72.5
Cc1cc(C)n(-c2nc(NCCN(C)C)c3c4c(sc3n2)COC(C)(C)C4)n1	Ecoli rRNA inh -32.0
COc1cc(NC(=O)c2ccc(COc3ccccc3Br)o2)cc(OC)c1OC	none (no result: Ecoli rRNA inh, F508del corr, INS-1E GSIS act)
Cn1c(CN2CCCCC2)nc2cc(NC(=O)c3ccc(Cl)cc3)ccc21	HIV Env fusion 78.5 (no result: Ecoli rRNA inh, F508del corr)
Cc1cc(C)nc(Sc2ccc([N+](=O)[O-])cc2[N+](=O)[O-])n1	none (no result: Ecoli rRNA inh, F508del corr, Cneo AK release, miR122 inh)
CCC(=O)Nc1ccc2c(c1)C(=O)N(C)[C@H]1CC[C@H](CC(=O)NCCc3ccncc3)O[C@@H]1CO2	none (no result: F508del corr, Cneo AK release, miR122 inh, HIV Env fusion)
Oc1ccc(-c2csc(-c3ccccc3)n2)cc1O	Ecoli rRNA inh -34 (no result: HIV Env fusion)
CC(=O)Nc1ccc(NC(=O)CSc2nc3ccccc3c(=O)n2CCCN2CCOCC2)cc1	none
CCOc1ccc(NS(=O)(=O)c2cc(NC(=O)CCC(=O)c3cccs3)ccc2Cl)cc1	none (no result: F508del corr, Cneo AK release, miR122 inh)
C[C@@H]1CN([C@@H](C)CO)C(=O)Cc2cc(NC(=O)CCC(F)(F)F)ccc2O[C@@H]1CN(C)Cc1ccccc1	none
Cc1nc2ccccc2c2oc(C(=O)N3CCCC(C)C3)cc12 (stereo not given)	INS-1E GSIS act 46
O=C(C1CCOCC1)N1C[C@@H]2[C@H](c3ccccc31)[C@@H](CO)N2Cc1ccc(Cl)cc1	none (no result: HIV Env fusion)
COc1ccc(-c2cc(=O)oc3c(C)c(OCC(=O)N(C)C)ccc23)cc1	none
CC(=O)c1ccc(OC2(C)CCN(Cc3cccn3-c3nccs3)C2)cc1 (stereo not given)	none (no result: miR122 inh)
COc1ccc(-n2c(CCC(=O)O)ccc2-c2ccccc2)cc1	Ecoli rRNA inh -25
Cc1ccc(C)c(NC(=S)N2CCC(c3nc4ccccc4s3)CC2)c1	Ecoli rRNA inh -35 (no result: HIV Env fusion)
Cc1ccc(Cl)cc1N1CCN(S(=O)(=O)c2ccc3[nH]c(=O)ccc3c2)CC1	none (no result: miR122 inh)
COc1ccc(S(=O)(=O)N(C)C[C@@H]2Oc3ccc(NS(=O)(=O)c4ccccc4)cc3C(=O)N([C@H](C)CO)C[C@@H]2C)cc1	none
O=S(=O)(Nc1ccccc1)c1ccc(-c2cnc(C3CC3)o2)cc1	miR122 inh 159
CO[C@@H]1CN(C)C(=O)c2cc(NC(C)=O)ccc2OC[C@@H](C)NC[C@@H]1C	none (no result: miR122 inh)
Cc1ccc(NC(=O)c2cc(-n3cnnc3)ccc2Cl)cc1	none (no result: Ecoli rRNA inh, F508del corr, INS-1E GSIS act)
